ROMK primary: ROMK potassium channel modulators, primary screen, cell-based, thallium flux, MLSMR library; ATP-sensitive inward rectifier potassium channel 1 (Homo sapiens), P48048; B-score at 10 µM; Tet-inducible ROMK, thallium flux fluorescence; actives lie on both sides; 130,000 compounds, 2% hits;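 active = signal ratio slope over the read window, or its plate-corrected B-score, at least 3 SD from the plate mean, either direction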;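 note: B-score of the F/F0 ratio slope over 7 to 12 s after thallium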
Autophagy HCS: autophagy modulators in MEF cells, primary screen, imaging, high-content, MEF GFP-LC3; calls only at 10 µM (by protocol); 190,000 compounds, 0.98% hits; MEF GFP-LC3 puncta imaging; test concentration mostly 10 µM; AID 463193, 2010;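 active = percentage of spot-positive cells more than 3 SD above its plate mean, without a fluorescence outlier flag or 80% toxicity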
Redox H2O2 prof: compounds producing H2O2 with reducing agent – biochemical, NIH compound library profiling, artefact control for MLSCN library redox annotation, primary screen; DTT-dependent redox cycling H2O2, phenol red/HRP absorbance; 100% = 100 µM peroxide control, 0% = buffer; activation, % at 10 µM; 200,000 compounds, 0.03% hits;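 active = activation of at least 50% relative to the plate's high and low controls in the primary single-dose screen; inactive = activation below 50%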;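 note: compound incubated with DTT at 0.8 mM final as the reducing agent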
Dynein cargo inh: inhibitors of GR-EGFP nuclear translocation, primary screen, dynein cargo transport inhibitor project, imaging, high-content, 3617.4 mouse cells | test concentration mostly 20 µM; stimulated with dexamethasone, 1 µM; hits give low values | z-score, hits read low | 220,000 compounds, 0.47% hits | AID 1381, 2008;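 active = plate z-score of nuclear minus cytoplasmic receptor signal below a set negative limit, without overly bright fluorescence or cell loss, cut at about -3.5 in these data, passing the limit was not always enough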;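 note: z-score of nuclear minus cytoplasmic ring GR-EGFP intensity difference per well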
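Buffer or medium: tetracycline-free induction medium containing charcoal-stripped FBS / Reagent: dexamethasone agonist, 1.0 µM final, for 30 min / Technique: automated 10x imaging of fixed Hoechst-stained cells / Times: induction 48 h, compound 1 h, agonist 30 min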
KCC2 mod: KCC2 cotransporter modulators, thallium flux, primary screen, cell-based, HEK293 KCC2, FluoZin-2 fluorescence, MLSMR | B-score of Tl+ flux slope (higher = more flux/activation; lower = inhibition) at 10 µM | KCC2 cells, thallium flux FluoZin-2 fluorescence | 190,000 compounds, 2.2% hits | AID 1456, 2008;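 active = thallium flux slope and its plate-corrected score both differing from the plate sample mean at a set confidence after two filtering rounds, in either direction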;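 note: slope of fluorescence scaled to starting intensity during 10 to 20 s after thallium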
Target sequence (Q9H2X9 whole entry, looked up): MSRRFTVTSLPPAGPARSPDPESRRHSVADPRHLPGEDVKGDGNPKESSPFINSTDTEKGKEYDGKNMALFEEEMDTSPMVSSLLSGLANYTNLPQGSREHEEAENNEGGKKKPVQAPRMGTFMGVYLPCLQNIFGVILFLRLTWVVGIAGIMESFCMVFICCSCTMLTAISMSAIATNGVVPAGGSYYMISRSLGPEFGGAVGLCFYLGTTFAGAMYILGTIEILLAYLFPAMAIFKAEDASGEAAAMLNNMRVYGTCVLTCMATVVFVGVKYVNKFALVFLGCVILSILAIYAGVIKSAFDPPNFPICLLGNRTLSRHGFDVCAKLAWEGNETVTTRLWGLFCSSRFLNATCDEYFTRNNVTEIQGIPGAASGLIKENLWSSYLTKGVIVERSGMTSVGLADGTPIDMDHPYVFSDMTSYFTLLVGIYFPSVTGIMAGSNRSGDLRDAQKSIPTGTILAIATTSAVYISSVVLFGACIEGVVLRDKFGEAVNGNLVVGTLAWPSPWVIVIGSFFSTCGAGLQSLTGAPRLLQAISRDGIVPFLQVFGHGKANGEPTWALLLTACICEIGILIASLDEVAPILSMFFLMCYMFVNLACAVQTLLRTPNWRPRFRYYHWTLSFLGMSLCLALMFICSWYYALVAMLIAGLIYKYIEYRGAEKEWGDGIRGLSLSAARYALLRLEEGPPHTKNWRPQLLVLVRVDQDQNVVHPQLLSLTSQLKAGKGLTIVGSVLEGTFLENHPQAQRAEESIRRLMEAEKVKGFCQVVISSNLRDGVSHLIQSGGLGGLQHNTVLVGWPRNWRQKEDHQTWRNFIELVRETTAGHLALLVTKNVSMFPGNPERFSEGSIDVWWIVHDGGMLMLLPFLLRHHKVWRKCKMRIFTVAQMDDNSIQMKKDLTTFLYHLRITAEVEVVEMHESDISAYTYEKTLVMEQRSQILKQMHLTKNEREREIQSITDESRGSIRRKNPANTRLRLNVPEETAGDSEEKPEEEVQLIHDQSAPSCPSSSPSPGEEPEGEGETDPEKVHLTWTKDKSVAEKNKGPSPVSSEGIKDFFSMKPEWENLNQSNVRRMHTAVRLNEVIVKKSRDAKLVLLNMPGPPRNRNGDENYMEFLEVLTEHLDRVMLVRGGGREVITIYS
Hits are given with their value; i = inactive; nt = no result given; + = active, no number. Shown are actives, neighbours in structure and some others; about 4.1% of the full set was active somewhere.

SMILES	ROMK primary	Autophagy HCS	Redox H2O2 prof	Dynein cargo inh	KCC2 mod
C=CCN1C(=O)/C(=C/c2ccc(N(C)C)cc2)S/C1=N\c1nnc(CC)s1	nt	+	i	i	i
CCOC(=O)c1ccc(NC(=S)N(CCCN2CCN(CC)CC2)Cc2ccco2)cc1	i	+	i	i	i
CCc1c(C)sc(NC(=O)/C=C/C(=O)O)c1C(N)=O	i	i	i	i	i
CCCc1nc([N+](=O)[O-])c(S(=O)(=O)c2ccccc2)n1CC(C)C	i	i	i	i	nt
Cc1ccc(C(=O)C2=C(O)C(=O)N(CCN3CCOCC3)C2c2ccccn2)o1 (stereo unspecified)	i	i	i	i	nt
Cc1csc(NC(=O)C2COc3ccccc3O2)n1 (stereo unspecified)	i	i	i	i	nt
CCCCCCCC(=O)NC1=NC(=O)C(C)(C)S1	i	nt	nt	i	i
N#C/C(=C\c1cn(CCOc2ccccc2F)c2ccccc12)C(=O)NCc1cccs1	i	+	i	i	i
CC1=CC2=NC(=O)/C(=C\c3ccc(-c4ccc(Cl)cc4)o3)C(=N)N2O1	i	+	i	i	i
Cc1ccc2cc(C#N)c(SCc3nnc(-c4ccccc4[N+](=O)[O-])o3)nc2c1	nt	+	i	i	i
Cc1ccccc1C(=O)NC(=S)Nc1ccccc1C(=O)O	i	i	i	i	i
COc1ccc(C(=O)NNC(=S)NC(=O)c2ccco2)cc1	i	i	i	i	10
CC(C)c1cc(C(=O)N2CCCC(CCC(=O)NCc3ccccc3F)C2)n(C)n1 (stereo unspecified)	i	i	i	i	i
C=CCC1C=C(C)CC(CC=C)N1 (stereo unspecified)	i	i	i	i	i
N/C(=N\OC(=O)c1ccccc1Cl)c1ccccn1	nt	i	i	i	nt
CC(CCc1ccccc1)NC(=O)CSc1cccc[n+]1[O-] (stereo unspecified)	i	i	i	i	i
O=C(COC(=O)c1ccc([N+](=O)[O-])s1)NC(=O)NCc1ccccc1	i	i	i	i	i
CC(=O)Nc1cccc2ncccc12	i	i	i	i	i
CCn1c(O)c(N=NC(=O)CNc2cccc(C)c2)c2ccccc21	nt	i	i	i	5.6
CC(C)CNC(=O)COC(=O)c1n[nH]c2ccccc12	i	i	i	i	i
O=C(NCc1ccccn1)C1CCN(Cc2cnn(-c3ccccc3)c2-n2cccc2)CC1	i	i	i	i	i
C=C1C(=O)O[C@@H]2C[C@@H](C)[C@@H]3C=CC(=O)[C@@]3(C)[C@@H](OC(C)=O)[C@H]12	nt	nt	nt	-3.6	i
Nc1nonc1C(=O)NCCNCc1cc(Br)ccc1OCc1ccc(F)cc1	nt	+	i	i	i
COc1cccc(-c2nc(Oc3cc(C)cc(C)c3)c3ccccc3n2)c1O	nt	+	i	i	i
Nc1ccc(N2CCN(c3ccc(Cl)c(Cl)c3)CC2)cc1	i	+	i	i	i
SMILES	ROMK primary	Autophagy HCS	Redox H2O2 prof	Dynein cargo inh	KCC2 mod
CCCC(c1nnnn1Cc1ccc(F)cc1)N1CCN(C)CC1 (stereo unspecified)	i	i	i	i	i
COc1ccccc1N1CCN(C(=O)COc2cc(C)cc(C)c2)CC1	i	i	i	i	i
Cn1cc(/C=C(\C#N)C(=O)Nc2cccc([N+](=O)[O-])c2)c2ccccc21	i	+	i	i	i
O=C(NC(=S)Nc1ccc2ncccc2c1)c1ccccc1	i	i	i	i	i
CSc1nc2ccccc2cc1/C=C(\C#N)c1cccc(Cl)c1	nt	+	i	i	i
O=C(NCCO)/C(=C/c1ccc2c(c1)OCO2)NC(=O)c1ccc(Br)cc1	nt	+	i	i	i
CCOC(=O)/C(C#N)=C/c1cc2ccccc2nc1Cl	nt	i	i	i	i
O=C(COC(=O)CCc1ccc(S(=O)(=O)N2CCOCC2)cc1)NCc1ccc(Cl)cc1	i	i	i	i	i
COCCNC(=O)/C(C#N)=C1\N=C(N)c2ccccc21	nt	i	i	i	i
Cn1c(=O)[nH]c(=O)c2c1nc(NC1CCCCC1)n2CC(=O)NC1CCCCC1	nt	+	i	i	i
CC(C)OCCCn1c(=S)[nH]c2cc3c(cc2c1=O)OCO3	nt	i	i	i	12
